From ChEMBL document CHEMBL4052595, “Application of Residual Dipolar Couplings and Selective Quantitative NOE to Establish the Structures of Tetranortriterpenoids from Xylocarpus rumphii” (J Nat Prod, 2017)
Active and inactive are the calls of the source.

Tests used:
Assay type in all cases: functional, cell-based
[1] = test system: SK-OV-3; test: Growth inhibition of human SKOV3 cells at 10^-5 M incubated for 48 hrs by sulforhodamine B assay
Procedure, shortened: (§1)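 Run in the NCI59 one-dose cell-line screen, with each compound tested at a single concentration of 1 × 10−5 M.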

[2] = test system: NCI-H522; test: Growth inhibition of human NCI-H522 cells at 10^-5 M incubated for 48 hrs by sulforhodamine B assay; procedure, shortened: as §1
[3] = test system: OVCAR-8; test: Growth inhibition of human OVCAR8 cells at 10^-5 M incubated for 48 hrs by sulforhodamine B assay; procedure, shortened: as §1
[4] = test system: ACHN; test: Growth inhibition of human ACHN cells at 10^-5 M incubated for 48 hrs by sulforhodamine B assay; procedure, shortened: as §1
[5] = test system: MDA-MB-231; test: Growth inhibition of human MDA-MB-231 cells at 10^-5 M incubated for 48 hrs by sulforhodamine B assay; procedure, shortened: as §1
[6] = test system: OVCAR-5; test: Growth inhibition of human OVCAR5 cells at 10^-5 M incubated for 48 hrs by sulforhodamine B assay; procedure, shortened: as §1
[7] = test system: HT-29; test: Growth inhibition of human HT-29 cells at 10^-5 M incubated for 48 hrs by sulforhodamine B assay; procedure, shortened: as §1
[8] = test system: EKVX; test: Growth inhibition of human EKVX cells at 10^-5 M incubated for 48 hrs by sulforhodamine B assay; procedure, shortened: as §1
[9] = test system: NCI/ADR-RES; test: Growth inhibition of human NCI/ADR-RES cells at 10^-5 M incubated for 48 hrs by sulforhodamine B assay; procedure, shortened: as §1
[10] = test system: SW-620; test: Growth inhibition of human SW620 cells at 10^-5 M incubated for 48 hrs by sulforhodamine B assay
Procedure, shortened: (§2)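 Tested at a single concentration of 1 × 10−5 M as part of the NCI59 cell-line one-dose screen.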

[11] = test system: HL-60(TB); test: Growth inhibition of human HL-60(TB) cells at 10^-5 M incubated for 48 hrs by sulforhodamine B assay
Procedure, shortened: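 Run in the NCI59 cell-line one-dose screen, with each compound tested at a single concentration of 1 × 10−5 M.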

[12] = test system: MDA-MB-435; test: Growth inhibition of human MDA-MB-435 cells at 10^-5 M incubated for 48 hrs by sulforhodamine B assay; procedure, shortened: as §1
[13] = test system: SN12C; test: Growth inhibition of human SN12C cells at 10^-5 M incubated for 48 hrs by sulforhodamine B assay; procedure, shortened: as §1
[14] = test system: NCI-H226; test: Growth inhibition of human NCI-H226 cells at 10^-5 M incubated for 48 hrs by sulforhodamine B assay; procedure, shortened: as §1
[15] = test system: LOX IMVI; test: Growth inhibition of human LOXIMVI cells at 10^-5 M incubated for 48 hrs by sulforhodamine B assay; procedure, shortened: as §1
[16] = test system: UACC-62; test: Growth inhibition of human UACC62 cells at 10^-5 M incubated for 48 hrs by sulforhodamine B assay; procedure, shortened: as §2
[17] = test system: RXF 393; test: Growth inhibition of human RXF393 cells at 10^-5 M incubated for 48 hrs by sulforhodamine B assay; procedure, shortened: as §1
[18] = test system: NCI-H322M; test: Growth inhibition of human NCI-H322M cells at 10^-5 M incubated for 48 hrs by sulforhodamine B assay; procedure, shortened: as §1
[19] = test system: K562; test: Growth inhibition of human K562 cells at 10^-5 M incubated for 48 hrs by sulforhodamine B assay; procedure, shortened: as §1
[20] = test system: OVCAR-4; test: Growth inhibition of human OVCAR4 cells at 10^-5 M incubated for 48 hrs by sulforhodamine B assay; procedure, shortened: as §1
[21] = test system: HCC 2998; test: Growth inhibition of human HCC2998 cells at 10^-5 M incubated for 48 hrs by sulforhodamine B assay; procedure, shortened: as §1
[22] = test system: M14; test: Growth inhibition of human M14 cells at 10^-5 M incubated for 48 hrs by sulforhodamine B assay; procedure, shortened: as §1
[23] = test system: COLO 205; test: Growth inhibition of human COLO205 cells at 10^-5 M incubated for 48 hrs by sulforhodamine B assay; procedure, shortened: as §1
[24] = test system: OVCAR-3; test: Growth inhibition of human OVCAR3 cells at 10^-5 M incubated for 48 hrs by sulforhodamine B assay; procedure, shortened: as §1
[25] = test system: UO-31; test: Growth inhibition of human UO31 cells at 10^-5 M incubated for 48 hrs by sulforhodamine B assay; procedure, shortened: as §2
[26] = test system: BT-549; test: Growth inhibition of human BT549 cells at 10^-5 M incubated for 48 hrs by sulforhodamine B assay; procedure, shortened: as §1
[27] = test system: SK-MEL-2; test: Growth inhibition of human SK-MEL-2 cells at 10^-5 M incubated for 48 hrs by sulforhodamine B assay; procedure, shortened: as §1
[28] = test system: Hs-578T; test: Growth inhibition of human Hs 578T cells at 10^-5 M incubated for 48 hrs by sulforhodamine B assay; procedure, shortened: as §1
[29] = test system: DU-145; test: Growth inhibition of human DU145 cells at 10^-5 M incubated for 48 hrs by sulforhodamine B assay; procedure, shortened: as §1
[30] = test system: IGROV-1; test: Growth inhibition of human IGROV1 cells at 10^-5 M incubated for 48 hrs by sulforhodamine B assay; procedure, shortened: as §1
[31] = test system: CAKI-1; test: Growth inhibition of human Caki1 cells at 10^-5 M incubated for 48 hrs by sulforhodamine B assay; procedure, shortened: as §1
[32] = test system: UACC-257; test: Growth inhibition of human UACC257 cells at 10^-5 M incubated for 48 hrs by sulforhodamine B assay; procedure, shortened: as §2
[33] = test system: SF-268; test: Growth inhibition of human SF268 cells at 10^-5 M incubated for 48 hrs by sulforhodamine B assay; procedure, shortened: as §1
[34] = test system: SF-295; test: Growth inhibition of human SF295 cells at 10^-5 M incubated for 48 hrs by sulforhodamine B assay; procedure, shortened: as §1
[35] = test system: SK-MEL-5; test: Growth inhibition of human SK-MEL-5 cells at 10^-5 M incubated for 48 hrs by sulforhodamine B assay; procedure, shortened: as §1
[36] = test system: KM12; test: Growth inhibition of human KM12 cells at 10^-5 M incubated for 48 hrs by sulforhodamine B assay; procedure, shortened: as §1
[37] = test system: A549; test: Growth inhibition of human A549/ATCC cells at 10^-5 M incubated for 48 hrs by sulforhodamine B assay; procedure, shortened: as §1
[38] = test system: U-251; test: Growth inhibition of human U251 cells at 10^-5 M incubated for 48 hrs by sulforhodamine B assay; procedure, shortened: as §2
[39] = test system: RPMI-8226; test: Growth inhibition of human RPMI8226 cells at 10^-5 M incubated for 48 hrs by sulforhodamine B assay; procedure, shortened: as §1
[40] = test system: MOLT-4; test: Growth inhibition of human MOLT4 cells at 10^-5 M incubated for 48 hrs by sulforhodamine B assay; procedure, shortened: as §1
[41] = test system: NCI-H460; test: Growth inhibition of human NCI-H460 cells at 10^-5 M incubated for 48 hrs by sulforhodamine B assay; procedure, shortened: as §1
[42] = test system: SK-MEL-28; test: Growth inhibition of human SK-MEL-28 cells at 10^-5 M incubated for 48 hrs by sulforhodamine B assay; procedure, shortened: as §1
[43] = test system: NCI-H23; test: Growth inhibition of human NCI-H23 cells at 10^-5 M incubated for 48 hrs by sulforhodamine B assay; procedure, shortened: as §1
[44] = test system: SNB-75; test: Growth inhibition of human SNB75 cells at 10^-5 M incubated for 48 hrs by sulforhodamine B assay; procedure, shortened: as §1
[45] = test system: HOP-62; test: Growth inhibition of human HOP62 cells at 10^-5 M incubated for 48 hrs by sulforhodamine B assay; procedure, shortened: as §1
[46] = test system: CCRF-CEM; test: Growth inhibition of human CCRF-CEM cells at 10^-5 M incubated for 48 hrs by sulforhodamine B assay; procedure, shortened: as §1
[47] = test system: T47D; test: Growth inhibition of human T47D cells at 10^-5 M incubated for 48 hrs by sulforhodamine B assay; procedure, shortened: as §2
[48] = test system: SF-539; test: Growth inhibition of human SF539 cells at 10^-5 M incubated for 48 hrs by sulforhodamine B assay; procedure, shortened: as §1
[49] = test system: TK-10; test: Growth inhibition of human TK10 cells at 10^-5 M incubated for 48 hrs by sulforhodamine B assay; procedure, shortened: as §2
[50] = test system: HCT-15; test: Growth inhibition of human HCT15 cells at 10^-5 M incubated for 48 hrs by sulforhodamine B assay; procedure, shortened: as §1
[51] = test system: HOP-92; test: Growth inhibition of human HOP92 cells at 10^-5 M incubated for 48 hrs by sulforhodamine B assay; procedure, shortened: as §1
[52] = test system: A498; test: Growth inhibition of human A498 cells at 10^-5 M incubated for 48 hrs by sulforhodamine B assay; procedure, shortened: as §1
[53] = test system: SR; test: Growth inhibition of human SR cells at 10^-5 M incubated for 48 hrs by sulforhodamine B assay; procedure, shortened: as §1
[54] = test system: SNB-19; test: Growth inhibition of human SNB19 cells at 10^-5 M incubated for 48 hrs by sulforhodamine B assay; procedure, shortened: as §1
[55] = test system: MCF7; test: Growth inhibition of human MCF7 cells at 10^-5 M incubated for 48 hrs by sulforhodamine B assay; procedure, shortened: as §1
[56] = test system: 786-0; test: Growth inhibition of human 786-0 cells at 10^-5 M incubated for 48 hrs by sulforhodamine B assay; procedure, shortened: as §1
[57] = test system: PC-3; test: Growth inhibition of human PC3 cells at 10^-5 M incubated for 48 hrs by sulforhodamine B assay; procedure, shortened: as §1
[58] = test system: HCT-116; test: Growth inhibition of human HCT116 cells at 10^-5 M incubated for 48 hrs by sulforhodamine B assay; procedure, shortened: as §1

Measured: growth inhibition (GI)

CC[C@H](C)C(=O)O[C@@H]1[C@H]2C(=O)[C@](C)([C@H]3CC[C@@]4(C)[C@H](c5ccoc5)OC(=O)C[C@]45O[C@]35[C@@H]2OC(=O)C(C)C)[C@@H](CC(=O)OC)C1(C)C
inactive: all assays above
